Source: ChEMBL document CHEMBL1255395, “Laninamivir prodrug CS-8958, a long-acting neuraminidase inhibitor, shows superior anti-influenza virus activity after a single administration” (Antimicrob Agents Chemother, 2010)
Active and inactive are the calls of the source.

What was measured:
[1] = Half life in mouse; format: ADME, organism-based; settings: in vivo
Influenza A virus [2] = experiment: Antimicrobial activity against Influenza A virus (A/Puerto Rico/8/34(H1N1)) infected in BALB/c mouse assessed as increase in mouse survival at 1.1 mg/kg, po bid administered 11 hrs post infection for 5 days […] infection; format: functional, organism-based; set-up: dose 1.1 mg/kg; settings: A/Puerto Rico/8/1934(H1N1)
Outline: (§1)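 Female BALB/c mice (5–6 weeks) infected intranasally with A/PR/8/34 at 100 PFU, n = 10 per group. Each mouse got one intranasal dose at 11 hpi plus oral doses twice daily from 11 hpi to 120 hpi. Drug went by one route and saline by the other, all in saline vehicle. Survival was followed daily to day 20 and analysed by Kaplan-Meier with a log-rank test against the saline group.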

Influenza A virus [3] = experiment: Antimicrobial activity against Influenza A virus (A/Puerto Rico/8/34(H1N1)) infected in BALB/c mouse assessed as reduction in viral titer in lung at 10 mg/kg, po bid repeated regimen after 11 hrs post infection; format: functional, organism-based; set-up: dose 10 mg/kg; settings: A/Puerto Rico/8/1934(H1N1), TDE = time-dependent effect
Outline: (§2)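 BALB/c mice infected intranasally with A/PR/8/34 at 30 PFU. Oral drug was given twice daily from 11 hpi with intranasal saline at 11 hpi, or a single intranasal dose at 11 hpi with oral saline on the same schedule. Lungs (n = 3) were harvested at 35, 59 and 83 hpi. Titers were measured by MDCK plaque assay, log10 PFU/lungs.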

Influenza A virus [4] = experiment: Antimicrobial activity against Influenza A virus (A/Puerto Rico/8/34(H1N1)) infected in BALB/c mouse assessed as reduction in viral titer in lung at 1 mg/kg, po bid repeated regimen after 11 hrs post infection; format: functional, organism-based; set-up: dose 1 mg/kg; settings: A/Puerto Rico/8/1934(H1N1), TDE = time-dependent effect; outline: as §2
Influenza B virus [5] = experiment: Antimicrobial activity against Influenza B virus (B/Malaysia/2506/2004) infected po dosed Mustela putorius furo assessed as nasal viral titer treated bid after 4 hrs post infection measured after 1 day; format: functional, organism-based
Outline: (§3)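 Ferrets (600–800 g), seronegative by hemagglutination inhibition, anaesthetized with ketamine/xylazine and infected with B/Malaysia/2506/2004, 1,000 PFU/100 μl. From 4 hpi they received either a single intranasal dose (saline, 0.05 or 0.5 μmol/kg) or 25 mg/kg oral twice daily. Nasal wash titers measured by MDCK plaque assay on days 1, 2 and 3, log10 PFU/ml (n = 5). Undetectable samples entered at the lower limit of detection.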

Influenza B virus [6] = experiment: Antimicrobial activity against Influenza B virus (B/Malaysia/2506/2004) infected po dosed Mustela putorius furo assessed as nasal viral titer treated bid after 4 hrs post infection measured after 2 days; format: functional, organism-based; outline: as §3
Influenza B virus [7] = experiment: Antimicrobial activity against Influenza B virus (B/Malaysia/2506/2004) infected po dosed Mustela putorius furo assessed as nasal viral titer treated bid after 4 hrs post infection measured after 3 days; format: functional, organism-based; outline: as §3
Influenza A virus [8] = experiment: Antimicrobial activity against oseltamivir-sensitive influenza A virus (A/Yokohama/67/2006 (H1N1)) clone 1 infected in BALB/c mouse assessed as reduction in viral titer in lung at 1.0 mg/kg, po administered qd post 13 hrs infection measured after 37 hrs post infection; format: functional, organism-based; set-up: dose 1 mg/kg
Influenza A virus [9] = experiment: Antimicrobial activity against oseltamivir-sensitive influenza A virus (A/Yokohama/67/2006 (H1N1)) clone 1 infected in BALB/c mouse assessed as reduction in viral titer in lung at 1.0 mg/kg, po administered QD post 13 hrs infection measured after 61 hrs post infection; format: functional, organism-based; set-up: dose 1 mg/kg
Influenza A virus [10] = experiment: Antimicrobial activity against oseltamivir-sensitive influenza A virus (A/Yokohama/67/2006 (H1N1)) clone 1 infected in BALB/c mouse assessed as reduction in viral titer in lung at 1.0 mg/kg, po administered QD post 13 hrs infection measured after 85 hrs post infection; format: functional, organism-based; set-up: dose 1 mg/kg
Influenza A virus [11] = experiment: Antimicrobial activity against oseltamivir-sensitive influenza A virus (A/Yokohama/67/2006 (H1N1)) clone 1 infected in BALB/c mouse assessed as reduction in viral titer in lung at 10 mg/kg, po administered QD post 13 hrs infection measured after 37 hrs post infection; format: functional, organism-based; set-up: dose 10 mg/kg
Influenza A virus [12] = experiment: Antimicrobial activity against oseltamivir-sensitive influenza A virus (A/Yokohama/67/2006 (H1N1)) clone 1 infected in BALB/c mouse assessed as reduction in viral titer in lung at 10 mg/kg, po administered QD post 13 hrs infection measured after 61 hrs post infection; format: functional, organism-based; set-up: dose 10 mg/kg
Influenza A virus [13] = experiment: Antimicrobial activity against oseltamivir-sensitive influenza A virus (A/Yokohama/67/2006 (H1N1)) clone 1 infected in BALB/c mouse assessed as reduction in viral titer in lung at 10 mg/kg, po administered QD post 13 hrs infection measured after 85 hrs post infection; format: functional, organism-based; set-up: dose 10 mg/kg
Rattus norvegicus = species: Rattus norvegicus; experiment: Half life in rat assessed as oseltamivir carboxylate; format: ADME, organism-based; settings: in vivo
Influenza A virus [14] = experiment: Antimicrobial activity against Influenza A virus (A/Puerto Rico/8/34(H1N1)) infected in BALB/c mouse assessed as increase in mouse survival at 110 mg/kg, po for 1 days before infection; format: functional, organism-based; set-up: dose 110 mg/kg; settings: A/Puerto Rico/8/1934(H1N1)
Outline: (§4)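 Mice received one oral dose (200 μl in saline) at 1 day or 12 h before intranasal infection with A/PR/8/34 at 100 PFU. Saline controls were dosed intranasally 7 days before infection. n = 8 per group. Survival was monitored to 20 dpi and compared with saline by log-rank test.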

Influenza A virus [15] = experiment: Antimicrobial activity against Influenza A virus (A/Puerto Rico/8/34(H1N1)) infected in BALB/c mouse assessed as increase in mouse survival at 110 mg/kg, po for 12 hrs before infection; format: functional, organism-based; set-up: dose 110 mg/kg; settings: A/Puerto Rico/8/1934(H1N1); outline: as §4
Influenza A virus [16] = experiment: Antimicrobial activity against Influenza A virus (A/Puerto Rico/8/34(H1N1)) infected in BALB/c mouse assessed as increase in mouse survival at 1.1 mg/kg, po bid administered 11 hrs post infection for 5 days […] infection measured on day 20; format: functional, A/Puerto Rico/8/1934(H1N1); outline: as §1
Influenza A virus [17] = experiment: Antimicrobial activity against Influenza A virus (A/Puerto Rico/8/34(H1N1)) infected in BALB/c mouse assessed as increase in mouse survival at 1.1 mg/kg, po for 7 days post infection; format: functional, organism-based; set-up: dose 1.1 mg/kg; settings: A/Puerto Rico/8/1934(H1N1)
Influenza A virus [18] = experiment: Antimicrobial activity against Influenza A virus (A/Puerto Rico/8/34(H1N1)) infected in BALB/c mouse assessed as increase in mouse survival at 1.1 mg/kg, po for 4 days post infection; format: functional, organism-based; set-up: dose 1.1 mg/kg; settings: A/Puerto Rico/8/1934(H1N1)
Influenza A virus [19] = experiment: Antimicrobial activity against Influenza A virus (A/Puerto Rico/8/34(H1N1)) infected in BALB/c mouse assessed as increase in mouse survival at 1.1 mg/kg, po for 1 day post infection; format: functional, organism-based; set-up: dose 1.1 mg/kg; settings: A/Puerto Rico/8/1934(H1N1)
Influenza A virus [20] = experiment: Antimicrobial activity against Influenza A virus (A/Puerto Rico/8/34(H1N1)) infected in BALB/c mouse assessed as increase in mouse survival at 1.1 mg/kg, po for 12 hrs post infection; format: functional, organism-based; set-up: dose 1.1 mg/kg; settings: A/Puerto Rico/8/1934(H1N1)
Influenza A virus [21] = experiment: Antimicrobial activity against Influenza A virus (A/Puerto Rico/8/34(H1N1)) infected in BALB/c mouse assessed as increase in mouse survival at 11 mg/kg, po for 7 days post infection; format: functional, organism-based; set-up: dose 11 mg/kg; settings: A/Puerto Rico/8/1934(H1N1)
Influenza A virus [22] = experiment: Antimicrobial activity against Influenza A virus (A/Puerto Rico/8/34(H1N1)) infected in BALB/c mouse assessed as increase in mouse survival at 11 mg/kg, po for 4 days post infection; format: functional, organism-based; set-up: dose 11 mg/kg; settings: A/Puerto Rico/8/1934(H1N1)
Influenza A virus [23] = experiment: Antimicrobial activity against Influenza A virus (A/Puerto Rico/8/34(H1N1)) infected in BALB/c mouse assessed as increase in mouse survival at 11 mg/kg, po for 1 day post infection; format: functional, organism-based; set-up: dose 11 mg/kg; settings: A/Puerto Rico/8/1934(H1N1)
Influenza A virus [24] = experiment: Antimicrobial activity against Influenza A virus (A/Puerto Rico/8/34(H1N1)) infected in BALB/c mouse assessed as increase in mouse survival at 11 mg/kg, po for 12 hrs post infection; format: functional, organism-based; set-up: dose 11 mg/kg; settings: A/Puerto Rico/8/1934(H1N1)

CO[C@@H]([C@@H]1OC(C(=O)O)=C[C@H](NC(=N)N)[C@H]1NC(C)=O)[C@H](O)CO [LANINAMIVIR]
41.4 h: half-life [1]

CCOC(=O)C1=C[C@@H](OC(CC)CC)[C@H](NC(C)=O)[C@@H](N)C1.O=P(O)(O)O [OSELTAMIVIR PHOSPHATE]
50%: Activity (Influenza A virus [16])
7 h: t1/2 (Rattus norvegicus)
inactive: Activity (Influenza A virus [17]) | Activity (Influenza A virus [18]) | Activity (Influenza A virus [19]) | Activity (Influenza A virus [20]) | Activity (Influenza A virus [21]) | Activity (Influenza A virus [22]) | Activity (Influenza A virus [23]) | Activity (Influenza A virus [24])
active: Activity (Influenza A virus [2]) | Activity (Influenza A virus [3]) tde | Activity (Influenza A virus [4]) tde | Activity (Influenza B virus [5]) Dose-dependent effect | Activity (Influenza B virus [6]) Dose-dependent effect | Activity (Influenza B virus [7]) Dose-dependent effect | Activity (Influenza A virus [8]) | Activity (Influenza A virus [9]) | Activity (Influenza A virus [10]) | Activity (Influenza A virus [11]) | Activity (Influenza A virus [12]) | Activity (Influenza A virus [13]) | Activity (Influenza A virus [14]) | Activity (Influenza A virus [15])
